Compound activity (PubChem)
Compounds with a hit are over-represented: about 2.3% of the library has one in this group of screens.
TRPC4 agonist – TRPC4 (mouse) channel activation; Q9QUQ5; HEK293 TRPC4beta/mu-opioid, Fluo4 calcium fluorescence; hits give high values; B-score at 10 µM; 0.49% of 310,000 active; AID 2237;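 active means B-score above 5 SD of library B-scores, and initial fluorescence ratio not above library mean plus 5 SD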;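 further: positive B-score marks a calcium rise read as TRPC4 activation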
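Incubation: 45 min room-temperature Fluo4 loading, 110 s read / System: HEK293 cells stably co-expressing mouse TRPC4beta and mu-opioid receptor / Signal: Fluo4 fluorescence, kinetic / Control set: buffer (low) and maximal DAMGO (high) / Measure: integrated baseline-normalised fluorescence ratio, converted to per-well B score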
TRPC6 activator – activates the mouse TRPC6 cation channel | Q61143 | HEK293-TRPC6 membrane potential dye fluorescence; hits give high values | B-score at 10 µM | 0.13% of 310,000 active;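 active means B-score of the integrated fluorescence ratio above library mean plus 3 SD, and starting fluorescence ratio within library mean plus 5 SD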;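 further: higher score means more depolarization so channel activation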
TRPC4 potent – allosteric potentiators of mouse TRPC4 channel. Q9QUQ5. B-score at 10 µM. HEK293 TRPC4beta/mu-opioid, DAMGO EC20, Fluo-4 Ca2+ flux; hits give high values. 0.42% of 310,000 active. AID 2227;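 active means B-score of calcium response area above 5 SD of library B-scores, with initial fluorescence ratio within 5 SD of library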;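 further: B-score of integrated fluorescence ratio over time as area under calcium response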
TRPC4 block – TRPC4 (mouse) channel inhibition; HEK293 TRPC4beta/mu-opioid, DAMGO-evoked Fluo4 calcium flux; hits give low values; B-score at 10 µM; 0.39% of 300,000 active; AID 2247;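 active means B-score over 3 SD under the library average, no early fluorescence shift, positive overall ratio signal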
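System: stable TRPC4beta/mu-opioid receptor HEK293 cells; Dosing: single-point compound dosing; Measured by: Fluo4 Ca2+ flux fluorescence; Read-out basis: per-well B score of integrated baseline-normalized Fluo4 ratio.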
TRPC6 inh – inhibitors of mouse TRPC6 channel; Q61143; HEK293-TRPC6, membrane potential dye, ACh-evoked depolarization; hits give low values; B-score at 10 µM; 1.1% of 310,000 active;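 active means B-score under library mean minus 3 SD, initial fluorescence not abnormally high, positive integrated signal ratio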;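 further: B-score derived from integrated fluorescence ratio over the kinetic read; more negative B-score means stronger inhibition of depolarization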
Numbers without * were called inactive; i = inactive.

SMILES	TRPC4 agonist	TRPC6 activator	TRPC4 potent	TRPC4 block	TRPC6 inh
OC(CNC1CCCc2ccccc21)COc1c(Cl)cccc1Cl (centres undefined)	44*	i	i	-5*	i
CCOc1ccc(NS(=O)(=O)c2ccc(C(=O)N3CCCC(C)C3)cc2)cc1 (centres undefined)	54*	i	i	i	i
COCCNc1c2c(nc3c(-c4ccccc4)c(C)nn13)CCCC2	i	i	i	i	i
COC(=O)CCCNC(=O)c1ccc(OC2CCN(CCc3ccccc3)CC2)cc1	79*	i	i	i	i
CN(C)CC1CCCCC1OC(=O)c1ccc(Br)cc1 (centres undefined)	i	i	i	-6*	i
O=C(OC(C(=O)NCc1ccc(F)cc1)c1ccccc1)c1ccco1 (centres undefined)	i	i	i	i	i
CN(C)c1ccc(C(=S)N2CCN(c3ccc([N+](=O)[O-])cc3)CC2)cc1	i	i	19*	i	i
COc1ccc(N(C(=O)c2ccncc2)S(=O)(=O)c2cccc([N+](=O)[O-])c2)cc1	i	i	i	i	i
CC1Cc2ccccc2N1C(=O)CSc1nc2c(c(=O)n(C)c(=O)n2C)n1Cc1ccc(F)cc1 (centres undefined)	i	i	49*	i	i
O=C1CC(c2cccc([N+](=O)[O-])c2)c2ccc3ccccc3c2N1 (centres undefined)	i	i	11*	i	i
CC(=O)N1CCc2cc(S(=O)(=O)NC(Cc3ccccc3)C(=O)O)ccc21 (centres undefined)	i	i	i	i	i
CC12CCC(c3c(C(=O)N4CCOCC4)nn(-c4ccccc4)c31)C2(C)C (centres undefined)	i	i	10*	i	i
COc1ccc2cc(C(=O)C3CCCN(C(=O)C4=NN(C)C(=O)CC4)C3)ccc2c1 (centres undefined)	i	i	i	i	i
O=C(NC(=S)NNC(=O)c1ccccc1[N+](=O)[O-])c1ccc(Br)cc1	142*	i	i	i	i
CCCc1c(O)nc(SCCN(CCC)CCC)[nH]c1=O	49*	i	19*	i	i
N#Cc1c(NCCCO)nc(-c2ccccc2)c2c1CCCC2	49*	i	i	i	i
Cc1cc(C)cc(NC(=O)c2nnn(Cc3cc(C)ccc3C)c2N)c1	i	i	17*	i	i
CCOC(=O)c1c(C)[nH]c(C(=O)N2CCN(c3ccc(OC)cc3)CC2)c1C	i	i	i	i	i
Cc1ccc(CSc2cc(C)[nH]c(=O)n2)cc1	i	i	i	i	i
Cc1ccc(NC(=O)COC(=O)COc2cccc3c2OC(C)(C)C3)c(C)c1	i	i	i	i	i
C[C@]12C=CC(=O)C=C1CC[C@@H]1[C@@H]2C(=O)C[C@@]2(C)[C@H]1CC[C@]2(O)C(=O)COC(=O)CCC(=O)O	i	i	i	i	i
COC(=O)c1sccc1NC(=O)Nc1cccc(C)c1C	i	i	i	i	i
CCOC(=O)C1=C(C)N(C)C(=S)NC1c1ccccc1Cl (centres undefined)	i	i	i	i	i
CCOc1ccccc1NC(=O)[C@@H](NC(=O)c1ccccc1F)C(C)C	i	i	i	i	i
COc1ccc(C(CNC(=O)c2ccc(NS(=O)(=O)c3ccc4c(c3)OCCO4)cc2)N(C)C)cc1 (centres undefined)	i	i	i	i	i
SMILES	TRPC4 agonist	TRPC6 activator	TRPC4 potent	TRPC4 block	TRPC6 inh
COc1ccc(Cl)c2sc(N(CCN(C)C)C(=O)CCS(=O)(=O)c3ccc(C)cc3)nc12	i	i	23*	i	i
CCCc1ccc(-c2cc(C(=O)N3CCN(c4ccccn4)CC3)c3ccccc3n2)cc1	i	i	i	i	i
COc1ccc(-c2nn(-c3ccccc3)cc2C(=O)OCC(=O)c2ccc(C)c([N+](=O)[O-])c2)cc1	i	i	i	i	i
Cc1ncc(CN2CCC(CO)(CCc3ccccc3)CC2)s1	73*	i	i	i	i
O=C(Nc1ccccc1N1CCN(C(=O)c2ccccc2)CC1)c1ccc(Cl)cc1	i	i	i	i	i
CCOC(=O)c1c(NC(=O)COC(=O)Cn2cnc3c2c(=O)n(C)c(=O)n3C)sc(C)c1CC	i	i	i	-7*	i
Cc1ccc(NC(=S)Nc2ccc(Cl)c(Cl)c2)c(OC(F)F)c1	i	i	i	i	i
Cc1c(C)c2ccc(OCC(=O)NCCN3CCOCC3)cc2oc1=O	i	i	i	i	i
CN(C)C(CNC(=S)Nc1cccc(Cl)c1)c1cccnc1 (centres undefined)	93*	i	i	i	i
COc1cc(Cl)ccc1OCc1cc(C(=O)NC(C)Cc2cccnc2)no1 (centres undefined)	i	i	i	i	i
CCN(CC)CCn1c(=N)n(CC(O)COc2cccc(C)c2)c2ccccc21 (centres undefined)	i	i	i	-5*	i
Cc1ccc(-n2c3nc(=O)[nH]c(=O)c-3cc3cc([N+](=O)[O-])ccc32)cc1C	i	i	10*	i	i
N#CC1(NC(=O)COC(=O)/C=C/c2ccc3ccccc3n2)CCCCC1	i	i	i	i	i
O=C(Nc1ccc(Cl)c([N+](=O)[O-])c1)c1ccncc1	i	i	i	i	i
C/C(=N\NC(=O)c1cc2ccccc2cc1O)c1ccccn1	53*	i	i	i	i
Cc1cc(OCc2cc(C(=O)NCC3(C)COC3)no2)cc(C)c1Cl	i	i	i	-6*	i
Clc1ccc(CN2C3=NCCN3c3ccccc32)cc1Cl	i	i	i	-6*	i
O=C(CN1C(=O)NC2(CCCC2)C1=O)OCCOc1ccccc1Cl	i	i	i	i	i
COC(=O)c1[nH]c2ccc(C)cc2c1NC(=O)C(C)N1CCN(C2CCCCC2)CC1 (centres undefined)	i	i	i	i	i
COc1cc(NC(=O)CN2CCN(Cc3ccc4c(c3)OCO4)CC2)cc(OC)c1	i	i	i	i	i
O=C(COc1ccc(Cl)cc1[N+](=O)[O-])NC1CCCCC1	i	i	85*	i	i
COc1cccc(Nc2nc(N)c([N+](=O)[O-])c(N3CCOCC3)n2)c1	i	i	i	i	i
CCc1ccc(S(=O)(=O)/N=C2\C=C(Nc3cccc(C(=O)O)c3)C(=O)c3ccccc32)cc1	i	i	i	-8*	i
COc1cc(CNC2CCCCCCC2)cc(Br)c1OCC#N	i	i	i	i	i
O=C(COc1ccccc1)N(Cc1cccc(F)c1)C1CCS(=O)(=O)C1 (centres undefined)	i	i	i	i	i
Cc1cc(N2CCC(C)CC2)nc(-c2ccccc2O)n1	i	i	i	i	i
CCOC(=O)C1CCCN(CCC(=O)Nc2cccc(C)c2)C1 (centres undefined)	54*	i	i	i	i
